Measurements from ChEMBL document CHEMBL1240394, “Antibacterial activity of N-pentylpantothenamide is due to inhibition of coenzyme a synthesis” (2010).
Calls of active or inactive are those of the source. The rule behind the calls is not given here.

Key:
Escherichia coli [1] = assay: Antibacterial activity against Escherichia coli JT13 deficient in acpH gene assessed as microbial growth inhibition
Escherichia coli [2] = assay: Inhibition of coenzyme A synthesis in acpH null mutant containing Escherichia coli JT6 transformed with pBAD24 plasmid expressing CoaD gene assessed as decrease in acetyl CoA level at 100 ug/ml after 90 mins by HPLC relative to untreated control; type: functional, organism-based
Escherichia coli [3] = assay: Antibacterial activity against acpH null mutant containing Escherichia coli JT6 transformed with pJT5 expressing AcpH assessed as microbial growth inhibition; type: functional, organism-based
Escherichia coli [4] = assay: Antibacterial activity against Escherichia coli JT6 assessed as microbial growth inhibition
Escherichia coli [5] = assay: Inhibition of coenzyme A synthesis in acpH null mutant containing Escherichia coli JT6 transformed with pBAD24 plasmid expressing CoaE gene assessed as decrease in acetyl CoA level at 100 ug/ml after 90 mins by HPLC relative to untreated control; type: functional, organism-based
Escherichia coli [6] = assay: Inhibition of coenzyme A synthesis in acpH null mutant containing Escherichia coli JT6 transformed with pBAD24 plasmid expressing CoaBC gene assessed as decrease in acetyl CoA level at 100 ug/ml after 90 mins by HPLC relative to untreated control; type: functional, organism-based
Escherichia coli [7] = assay: Induction of ethyldethia-ACP accumulation in Escherichia coli JT6 at 200 ug/ml by gel electrophoresis; type: functional, organism-based
Summary of the method: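 Exponentially growing E. coli JT6 (UB1005 tolC::Tn10, lacking the outer membrane efflux exit duct) in M9 minimal medium with 0.4% glycerol and 0.1% vitamin-free Casamino Acids. Culture supplemented with 200 μg/ml N5-Pan. ACP species resolved by conformationally sensitive gel electrophoresis.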

Escherichia coli [8] = assay: Induction of holo-ACP accumulation in Escherichia coli JT6 pJT5 plasmid expressing AcpH at 100 ug/ml after 3 hrs by Western blotting; type: functional, organism-based
Summary of the method: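 JT6 cells carrying pJT5 (AcpH under arabinose control), with empty pBAD322 as the vector control, treated with 100 μg/ml N5-Pan. At 3 h, crude cell extracts were run on conformationally sensitive gel electrophoresis. Proteins were electroblotted and probed by Western blot with anti-ACP antibody.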

Escherichia coli [9] = assay: Inhibition of coenzyme A synthesis in Escherichia coli JT7 carrying panD deletion assessed as decrease in acetyl CoA level at 100 ug/ml after 90 mins by HPLC relative to untreated control; type: functional
Summary of the method: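 The culture was split, one half given 100 μg/ml N5-Pan, and both incubated a further 90 min. CoA pools were extracted and analysed by reverse-phase C18 HPLC with internal standards.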

Escherichia coli [10] = assay: Inhibition of coenzyme A synthesis in acpH null mutant containing Escherichia coli JT6 transformed with pBAD24 plasmid expressing CoaA gene assessed as decrease in acetyl CoA level at 100 ug/ml after 90 mins by HPLC relative to untreated control; type: functional, organism-based

Compound: CCCCCNC(=O)CCNC(=O)[C@H](O)C(C)(C)CO
- growth inhibition (GI) (Escherichia coli [1]): Active
- inhibition (Escherichia coli [2]): Active
- growth inhibition (GI) (Escherichia coli [3]): inactive
- growth inhibition (GI) (Escherichia coli [4]): Active
- inhibition (Escherichia coli [5]): Active
- inhibition (Escherichia coli [6]): Active
- Activity (Escherichia coli [7]): Active
- Activity (Escherichia coli [8]): Active
- fold change (FC) (Escherichia coli [9]): >10
- inhibition (Escherichia coli [10]): Active
